The values that follow come from ChEMBL document CHEMBL1764975, “A new DNA gyrase inhibitor subclass of the cyclothialidine family based on a bicyclic dilactam-lactone scaffold. Synthesis and antibacterial properties” (J Med Chem, 2011).

For data set [1], the system named is Escherichia coli. The experiment in a line: Inhibition of Escherichia coli DNA gyrase A2B2 complex after 30 mins by supercoiling assay.
Data set [2] deals with Staphylococcus aureus. The experiment in a line: (§1) Antimicrobial activity against Staphylococcus aureus Smith after 18 hrs by agar dilution method. Type of data set: functional. In short, it runs like this: (§2)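 Agar dilution on Mueller-Hinton medium, inoculum 10⁴ CFU/spot; MIC is the minimum inhibitory concentration against the named strain.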
Data set [3] concerns Staphylococcus aureus. The experiment in a line: Antimicrobial activity against Staphylococcus aureus Smith infected in iv dosed septicaemia Swiss albino mouse model after 4 days. Type of data set: functional. The note with it: 96 h. In a few lines: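 Septicaemia model in mice infected with S. aureus Smith, compound given iv. In experiments with 0-1 survivors among 5-10 control mice, ED₅₀ (mg/kg) taken as lowest dose giving 3-5 survivors out of 5 infected mice.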

In data set [4] the test system is Escherichia coli. The data set can be described thus: Antimicrobial activity against Escherichia coli 25922 after 18 hrs by agar dilution method. Type of data set: functional. As to conditions: Escherichia coli, 25922, 18 h. In short, it runs like this:
as §2

Data set [5] deals with Stenotrophomonas maltophilia. The data set can be described thus: Antimicrobial activity against Xanthomonas maltophilia IAC 739 after 18 hrs by agar dilution method. In kind it is functional. The note with it: IAC 739, 18 h. In short, it runs like this: as §2
Data set [6] has as its system Staphylococcus aureus. The experiment in a line: Antimicrobial activity against Staphylococcus aureus ATCC 25923 after 18 hrs by agar dilution method. Type of data set: functional. As to conditions: ATCC 25923, 18 h. In a few lines: as §2
Data set [7] deals with Staphylococcus aureus. The description is as §1. Type of data set: functional. In a few lines: as §2
The source holds these as a separate data set.

In data set [8] the test system is Staphylococcus epidermidis. The data set can be described thus: Antimicrobial activity against Staphylococcus epidermidis 16/2 after 18 hrs by agar dilution method. In kind it is functional. The note with it: 16/2, 18 h. In a few lines: as §2
Data set [9] concerns Enterococcus faecalis. The experiment in a line: Antimicrobial activity against Enterococcus faecalis 6 after 18 hrs by agar dilution method. As to conditions: Enterococcus faecalis, 6, 18 h.
In the next data set the test system is Streptococcus pyogenes. The data set can be described thus: Antimicrobial activity against Streptococcus pyogenes b15 after 18 hrs by agar dilution method. In kind it is functional. The note with it: b15, 18 h. In a few lines: as §2
Data set [10] can be described thus: Octanol-water partition coefficient, log D of the compound at pH 7.4 by shake-flask method. Type of data set: physicochemical. In a few lines: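 Octanol/water partition measured by shake-flask at pH 7.4.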
The subject of data set [11] is Staphylococcus aureus. The experiment in a line: Plasma shift, ratio of MIC for Staphylococcus aureus Smith in presence of mouse plasma to MIC for Staphylococcus aureus Smith in absence of mouse plasma. Type of data set: functional. In a few lines: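 Agar dilution MICs against S. aureus Smith were run on BHI agar mixed 1:1 with mouse plasma and on plain BHI agar. The plasma shift is the MIC with plasma divided by the MIC on BHI agar alone.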

The subject of data set [12] is Staphylococcus aureus. The experiment in a line: Antimicrobial activity against multidrug-resistant Staphylococcus aureus after 18 hrs by agar dilution method. In kind it is functional. In a few lines: (§3)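 Agar dilution on Mueller-Hinton agar, inoculum 10⁴ CFU/spot, against panels of multiresistant clinical strains (S. aureus 11, E. faecalis 16, E. faecium 23). MIC_50/90 in μg/mL taken as the minimum concentration inhibiting at least 50% or 90% of the strains tested.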

Data set [13] has as its system Enterococcus faecalis. The data set can be described thus: Antimicrobial activity against multidrug-resistant Enterococcus faecalis after 18 hrs by agar dilution method. In kind it is functional. In a few lines: as §3
The subject of another data set is Enterococcus faecium. The experiment in a line: Antimicrobial activity against multidrug-resistant Enterococcus faecium after 18 hrs by agar dilution method. In kind it is functional. In short, it runs like this:
as §3

In a further data set the test system is Streptococcus pneumoniae. The data set can be described thus: Antimicrobial activity against multidrug-resistant Streptococcus pneumoniae after 18 hrs by agar dilution method. Type of data set: functional. In short, it runs like this: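 Agar dilution on IsoSensitest agar supplemented with sheep blood (5% v/v), inoculum 10⁴ CFU/spot, against 21 multiresistant S. pneumoniae strains. MIC_50/90 in μg/mL taken as the minimum concentration inhibiting at least 50% or 90% of the strains.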

A further data set concerns Haemophilus influenzae. The experiment in a line: Antimicrobial activity against multidrug-resistant Haemophilus influenzae after 18 hrs by agar dilution method. Type of data set: functional. In a few lines: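 Agar dilution on Haemophilus test medium, inoculum 10⁵ CFU/spot, against 21 multiresistant H. influenzae strains. MIC_50/90 in μg/mL taken as the minimum concentration inhibiting at least 50% or 90% of the strains.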

The next data set deals with Moraxella catarrhalis. The data set can be described thus: Antimicrobial activity against multidrug-resistant Moraxella catarrhalis after 18 hrs by agar dilution method. Type of data set: functional. In a few lines: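 Agar dilution on Mueller-Hinton agar supplemented with sheep blood (5% v/v), inoculum 10⁵ CFU/spot, against 20 multiresistant M. catarrhalis strains. MIC_50/90 in μg/mL taken as the minimum concentration inhibiting at least 50% or 90% of the strains.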

≈ marks a conversion by molar mass, not a printed value. Some results are limits rather than exact numbers.

In the data set with Escherichia coli [1], `COc1cc(O)c2c(c1C)C(=O)OCCCCC(=S)N[C@H](c1nc(C)no1)CSC2` yielded an MNEC of 0.004 µg/mL. In addition, the MIC with Staphylococcus aureus [2] was 0.06 µg/mL (≈ 0.133 µM); against Escherichia coli [4], > 64 µg/mL; in data set [5] it was 0.5 µg/mL (≈ 1.11 µM); against Staphylococcus aureus [6] it was 0.12 µg/mL (≈ 0.266 µM); against Staphylococcus aureus [7], 0.06 µg/mL (≈ 0.133 µM); in data set [8] it was 0.01 µg/mL (≈ 0.0221 µM). The MIC in the data set on Enterococcus faecalis [9] and against Streptococcus pyogenes was 0.25 µg/mL (≈ 0.554 µM) in each case. For the same molecule, in the data set on Staphylococcus aureus [3], the ED50 is > 25 mg/kg. Also, in data set [10], the logD worked out at 3.09. Besides, the Ratio with Staphylococcus aureus [11] is listed as 8. Also, the MIC50 in the data set on Staphylococcus aureus [12] was 1 µg/mL (≈ 2.21 µM); against Enterococcus faecalis [13], 4 µg/mL (≈ 8.86 µM); in the data set on Enterococcus faecium, 8 µg/mL (≈ 17.7 µM); against Streptococcus pneumoniae, 1 µg/mL (≈ 2.21 µM); with Haemophilus influenzae, 8 µg/mL (≈ 17.7 µM); in the data set with Moraxella catarrhalis, 2 µg/mL (≈ 4.43 µM). The MIC90 with Staphylococcus aureus [12] was 1 µg/mL (≈ 2.21 µM); in the data set with Enterococcus faecalis [13], 4 µg/mL (≈ 8.86 µM); in the data set with Enterococcus faecium it was 8 µg/mL (≈ 17.7 µM); in the data set on Streptococcus pneumoniae, 2 µg/mL (≈ 4.43 µM); against Haemophilus influenzae it was 16 µg/mL (≈ 35.4 µM); in the data set with Moraxella catarrhalis, 2 µg/mL (≈ 4.43 µM).
In the data set on Escherichia coli [1], `COc1cc(O)c2c(c1Br)C(=O)OCC(=O)NCC(=O)N[C@H](c1nc(C)no1)CSC2` had an MNEC of 0.02 µg/mL. The MIC against Staphylococcus aureus [2] is 1 µg/mL (≈ 1.94 µM); against Escherichia coli [4], > 64 µg/mL; in [5], > 64 µg/mL; in the data set with Staphylococcus aureus [6], 4 µg/mL (≈ 7.76 µM); against Staphylococcus aureus [7], 1 µg/mL (≈ 1.94 µM); in [8] it was < 0.12 µg/mL. For the same molecule, the MIC with Enterococcus faecalis [9] was 0.5 µg/mL (≈ 0.97 µM); against Streptococcus pyogenes it was < 0.12 µg/mL. This molecule also yielded an ED50 in the data set on Staphylococcus aureus [3] of 3 mg/kg. The same molecule yielded a logD in data set [10] of 1.4. Further, in the data set on Staphylococcus aureus [11], the Ratio amounted to 2. Besides, the MIC50 with Staphylococcus aureus [12] came out at 4 µg/mL (≈ 7.76 µM); against Enterococcus faecalis [13] it was 0.25 µg/mL (≈ 0.485 µM); against Enterococcus faecium, 0.5 µg/mL (≈ 0.97 µM); in the data set on Streptococcus pneumoniae, 0.5 µg/mL (≈ 0.97 µM); against Haemophilus influenzae, 1 µg/mL (≈ 1.94 µM); against Moraxella catarrhalis, 1 µg/mL (≈ 1.94 µM). In addition, the MIC90 is 4 µg/mL (≈ 7.76 µM) in the data set with Staphylococcus aureus [12]; 0.5 µg/mL (≈ 0.97 µM) against Enterococcus faecalis [13]; 0.5 µg/mL (≈ 0.97 µM) in the data set with Enterococcus faecium; 2 µg/mL (≈ 3.88 µM) against Streptococcus pneumoniae; 4 µg/mL (≈ 7.76 µM) against Haemophilus influenzae; 2 µg/mL (≈ 3.88 µM) against Moraxella catarrhalis.
